Results as given in ChEMBL document CHEMBL1125326, “Potent gonadotropin releasing hormone antagonists with low histamine-releasing activity” (J Med Chem, 1992).
Values after ≈ are worked out from the molar mass of the structure shown.

Legend:
Rattus norvegicus [1] = experiment: Evaluated for the anti-ovulatory activity (rats were injected subcutaneously at noon on proestrus); type: functional
In short: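 Female rats with at least two consecutive normal 4-day cycles, confirmed by vaginal lavage cytology, were dosed once s.c. at noon on proestrus in 50% propylene glycol/0.9% saline. On the morning of expected estrus, the oviducts were examined for ovulated eggs, which were counted. The effective dose came from % females ovulating plotted against log dose, usually with ≥3 dose groups (10 rats per group total).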

Rattus norvegicus [2] = species: Rattus norvegicus; experiment: Evaluated for the release of histamine in rats (based on 10 animals per dose group); type: functional, organism-based

SMILES	ED50 (Rattus norvegicus [1]) [µg]	EC50 (Rattus norvegicus [2]) [µg/mL]
CC(=O)N[C@H](Cc1ccc2ccccc2c1)C(=O)N[C@H](Cc1ccc(Cl)cc1)C(=O)N[C@H](Cc1cccnc1)C(=O)N[C@@H](CO)C(=O)N[C@@H](CCCN=C(N)N)C(=O)N[C@H](CCC(=O)N[C@@H](C)C(=O)N[C@@H](C)C(=O)O)C(=O)N[C@@H](CC(C)C)C(=O)N[C@@H](CCCN=C(N)N)C(=O)N1CCC[C@H]1C(=O)N[C@H](C)C(N)=O	<1.5	1.6 (≈ 1.04 µM)
CC(=O)N[C@H](Cc1ccc2ccccc2c1)C(=O)N[C@H](Cc1ccc(Cl)cc1)C(=O)N[C@H](Cc1c[nH]c2ccccc12)C(=O)N[C@@H](CO)C(=O)N[C@@H](Cc1ccc(O)cc1)C(=O)N[C@H](Cc1c[nH]c2ccccc12)C(=O)N[C@@H](CC(C)C)C(=O)N[C@@H](CCCCN=C(NCC(F)(F)F)NCC(F)(F)F)C(=O)N1CCC[C@H]1C(=O)N[C@H](C)C(N)=O [listing 1 of 2 here]		> 100
CC(=O)N[C@H](Cc1ccc2ccccc2c1)C(=O)N[C@H](Cc1ccc(Cl)cc1)C(=O)N[C@H](Cc1c[nH]c2ccccc12)C(=O)N[C@@H](CO)C(=O)N[C@@H](Cc1ccc(O)cc1)C(=O)N[C@H](Cc1c[nH]c2ccccc12)C(=O)N[C@@H](CC(C)C)C(=O)N[C@@H](CCCCN=C(NCC(F)(F)F)NCC(F)(F)F)C(=O)N1CCC[C@H]1C(=O)N[C@H](C)C(N)=O [listing 2 of 2 here]	>2	
CC(=O)N[C@H](Cc1ccc2ccccc2c1)C(=O)N[C@H](Cc1ccc(Cl)cc1)C(=O)N[C@H](Cc1c[nH]c2ccccc12)C(=O)N[C@@H](CO)C(=O)N[C@@H](CCCN=C(N)N)C(=O)N[C@H](Cc1c[nH]c2ccccc12)C(=O)N[C@@H](CC(C)C)C(=O)N[C@@H](CCCCN=C(NCC(F)(F)F)NCC(F)(F)F)C(=O)N1CCC[C@H]1C(=O)N[C@H](C)C(N)=O [listing 1 of 2 here]		0.56 (≈ 0.335 µM)
CC(=O)N[C@H](Cc1ccc2ccccc2c1)C(=O)N[C@H](Cc1ccc(Cl)cc1)C(=O)N[C@H](Cc1c[nH]c2ccccc12)C(=O)N[C@@H](CO)C(=O)N[C@@H](CCCN=C(N)N)C(=O)N[C@H](Cc1c[nH]c2ccccc12)C(=O)N[C@@H](CC(C)C)C(=O)N[C@@H](CCCCN=C(NCC(F)(F)F)NCC(F)(F)F)C(=O)N1CCC[C@H]1C(=O)N[C@H](C)C(N)=O [listing 2 of 2 here]	>2	
CC(=O)N[C@H](Cc1ccc2ccccc2c1)C(=O)N[C@H](Cc1ccc(Cl)cc1)C(=O)N[C@H](Cc1c[nH]c2ccccc12)C(=O)N[C@@H](CO)C(=O)N[C@@H](Cc1ccc(O)cc1)C(=O)N[C@H](Cc1c[nH]c2ccccc12)C(=O)N[C@@H](CC(C)C)C(=O)N[C@@H](CCCCNC1=NCCCN1)C(=O)N1CCC[C@H]1C(=O)N[C@H](C)C(N)=O [listing 1 of 2 here]		8.5 (≈ 5.48 µM)
CC(=O)N[C@H](Cc1ccc2ccccc2c1)C(=O)N[C@H](Cc1ccc(Cl)cc1)C(=O)N[C@H](Cc1c[nH]c2ccccc12)C(=O)N[C@@H](CO)C(=O)N[C@@H](Cc1ccc(O)cc1)C(=O)N[C@H](Cc1c[nH]c2ccccc12)C(=O)N[C@@H](CC(C)C)C(=O)N[C@@H](CCCCNC1=NCCCN1)C(=O)N1CCC[C@H]1C(=O)N[C@H](C)C(N)=O [listing 2 of 2 here]	>1	
CC/N=C(/NCC)NCCCC[C@@H](NC(=O)[C@H](Cc1ccc(O)cc1)NC(=O)[C@H](CO)NC(=O)[C@@H](Cc1cccnc1)NC(=O)[C@@H](Cc1ccc(F)cc1)NC(=O)[C@@H](Cc1ccc2ccccc2c1)NC(C)=O)C(=O)N[C@@H](CC(C)C)C(=O)N[C@@H](CCCCN/C(=N/CC)NCC)C(=O)N1CCC[C@H]1C(=O)N[C@H](C)C(N)=O [listing 1 of 2 here]		8 (≈ 5.15 µM)
CC/N=C(/NCC)NCCCC[C@@H](NC(=O)[C@H](Cc1ccc(O)cc1)NC(=O)[C@H](CO)NC(=O)[C@@H](Cc1cccnc1)NC(=O)[C@@H](Cc1ccc(F)cc1)NC(=O)[C@@H](Cc1ccc2ccccc2c1)NC(C)=O)C(=O)N[C@@H](CC(C)C)C(=O)N[C@@H](CCCCN/C(=N/CC)NCC)C(=O)N1CCC[C@H]1C(=O)N[C@H](C)C(N)=O [listing 2 of 2 here]	1	
CC/N=C(\NCC)NCCCC[C@H](NC(=O)[C@H](CC(C)C)NC(=O)[C@@H](CCCCN=C(NCC(F)(F)F)NCC(F)(F)F)NC(=O)[C@H](Cc1ccc(O)cc1)NC(=O)[C@H](CO)NC(=O)[C@@H](Cc1cccnc1)NC(=O)[C@@H](Cc1ccc(F)cc1)NC(=O)[C@@H](Cc1ccc2ccccc2c1)NC(C)=O)C(=O)N1CCC[C@H]1C(=O)N[C@H](C)C(N)=O		9.3 (≈ 5.6 µM)
CCCC/N=C(\N)NCCCC[C@H](NC(=O)[C@H](CO)NC(=O)[C@@H](Cc1cccnc1)NC(=O)[C@@H](Cc1ccc(Cl)cc1)NC(=O)[C@@H](Cc1ccc2ccccc2c1)NC(C)=O)C(=O)N[C@H](Cc1cccnc1)C(=O)N[C@@H](CC(C)C)C(=O)N[C@@H](CCCCN/C(N)=N/CCCC)C(=O)N1CCC[C@H]1C(=O)N[C@H](C)C(N)=O [listing 1 of 2 here]		9.3 (≈ 5.98 µM)
CCCC/N=C(\N)NCCCC[C@H](NC(=O)[C@H](CO)NC(=O)[C@@H](Cc1cccnc1)NC(=O)[C@@H](Cc1ccc(Cl)cc1)NC(=O)[C@@H](Cc1ccc2ccccc2c1)NC(C)=O)C(=O)N[C@H](Cc1cccnc1)C(=O)N[C@@H](CC(C)C)C(=O)N[C@@H](CCCCN/C(N)=N/CCCC)C(=O)N1CCC[C@H]1C(=O)N[C@H](C)C(N)=O [listing 2 of 2 here]	1.5	
CCCC/N=C(\N)NCCCC[C@H](NC(=O)[C@H](CC(C)C)NC(=O)[C@@H](Cc1c[nH]c2ccccc12)NC(=O)[C@H](Cc1ccc(O)cc1)NC(=O)[C@H](CO)NC(=O)[C@@H](Cc1c[nH]c2ccccc12)NC(=O)[C@@H](Cc1ccc(Cl)cc1)NC(=O)[C@@H](Cc1ccc2ccccc2c1)NC(C)=O)C(=O)N1CCC[C@H]1C(=O)N[C@H](C)C(N)=O	~1.3	1.6 (≈ 1.02 µM)
CCCC/N=C(\N)NCCCC[C@H](NC(=O)[C@H](CC(C)C)NC(=O)[C@@H](CCCCN/C(N)=N/CCCC)NC(=O)[C@H](Cc1ccc(O)cc1)NC(=O)[C@H](CO)NC(=O)[C@@H](Cc1cccnc1)NC(=O)[C@@H](Cc1ccc(Cl)cc1)NC(=O)[C@@H](Cc1ccc2ccccc2c1)NC(C)=O)C(=O)N1CCC[C@H]1C(=O)N[C@H](C)C(N)=O	~0.9	0.64 (≈ 0.408 µM)
CC/N=C(\NCC)NCCCC[C@H](NC(=O)[C@H](CO)NC(=O)[C@@H](Cc1cccnc1)NC(=O)[C@@H](Cc1ccc(F)cc1)NC(=O)[C@@H](Cc1ccc2ccccc2c1)NC(C)=O)C(=O)N[C@H](Cc1cccnc1)C(=O)N[C@@H](CC(C)C)C(=O)N[C@@H](CCCCN/C(=N/CC)NCC)C(=O)N1CCC[C@H]1C(=O)N[C@H](C)C(N)=O		26.2 (≈ 17 µM)
CC/N=C(/NCC)NCCCC[C@@H](NC(=O)[C@H](Cc1ccc(O)cc1)NC(=O)[C@H](CO)NC(=O)[C@@H](Cc1c[nH]c2ccccc12)NC(=O)[C@@H](Cc1ccc(Cl)cc1)NC(=O)[C@@H](Cc1ccc2ccccc2c1)NC(C)=O)C(=O)N[C@@H](CC(C)C)C(=O)N[C@@H](CCCCN/C(=N/CC)NCC)C(=O)N1CCC[C@H]1C(=O)N[C@H](C)C(N)=O [listing 1 of 2 here]		0.1 (≈ 0.0622 µM)
CC/N=C(/NCC)NCCCC[C@@H](NC(=O)[C@H](Cc1ccc(O)cc1)NC(=O)[C@H](CO)NC(=O)[C@@H](Cc1c[nH]c2ccccc12)NC(=O)[C@@H](Cc1ccc(Cl)cc1)NC(=O)[C@@H](Cc1ccc2ccccc2c1)NC(C)=O)C(=O)N[C@@H](CC(C)C)C(=O)N[C@@H](CCCCN/C(=N/CC)NCC)C(=O)N1CCC[C@H]1C(=O)N[C@H](C)C(N)=O [listing 2 of 2 here]	0.5	
CC(=O)N[C@H](Cc1ccc2ccccc2c1)C(=O)N[C@H](Cc1ccc(Cl)cc1)C(=O)N[C@H](Cc1cccnc1)C(=O)N[C@@H](CO)C(=O)N[C@@H](Cc1ccc(O)cc1)C(=O)N[C@H](CCCCNC1=NCCCN1)C(=O)N[C@@H](CC(C)C)C(=O)N[C@@H](CCCCNC1=NCCCN1)C(=O)N1CCC[C@H]1C(=O)N[C@H](C)C(N)=O	~0.6	1.33 (≈ 0.865 µM)
CC(=O)N[C@H](Cc1ccc2ccccc2c1)C(=O)N[C@H](Cc1ccc(Cl)cc1)C(=O)N[C@H](Cc1c[nH]c2ccccc12)C(=O)N[C@@H](CO)C(=O)N[C@@H](Cc1ccc(O)cc1)C(=O)N[C@H](CCCCNC1=NCCCN1)C(=O)N[C@@H](CC(C)C)C(=O)N[C@@H](CCCCNC1=NCCCN1)C(=O)N1CCC[C@H]1C(=O)N[C@H](C)C(N)=O [listing 1 of 2 here]		2.5 (≈ 1.59 µM)
CC(=O)N[C@H](Cc1ccc2ccccc2c1)C(=O)N[C@H](Cc1ccc(Cl)cc1)C(=O)N[C@H](Cc1c[nH]c2ccccc12)C(=O)N[C@@H](CO)C(=O)N[C@@H](Cc1ccc(O)cc1)C(=O)N[C@H](CCCCNC1=NCCCN1)C(=O)N[C@@H](CC(C)C)C(=O)N[C@@H](CCCCNC1=NCCCN1)C(=O)N1CCC[C@H]1C(=O)N[C@H](C)C(N)=O [listing 2 of 2 here]	0.7	
CC/N=C(/NCC)NCCCC[C@@H](NC(=O)[C@H](Cc1ccc(O)cc1)NC(=O)[C@H](CO)NC(=O)[C@@H](Cc1cccnc1)NC(=O)[C@@H](Cc1ccc(Cl)cc1)NC(=O)[C@@H](Cc1ccc2ccccc2c1)NC(C)=O)C(=O)N[C@@H](CC(C)C)C(=O)N[C@@H](CCCCN/C(=N/CC)NCC)C(=O)N1CCC[C@H]1C(=O)N[C@H](C)C(N)=O [listing 1 of 2 here]		13 (≈ 8.28 µM)
CC/N=C(/NCC)NCCCC[C@@H](NC(=O)[C@H](Cc1ccc(O)cc1)NC(=O)[C@H](CO)NC(=O)[C@@H](Cc1cccnc1)NC(=O)[C@@H](Cc1ccc(Cl)cc1)NC(=O)[C@@H](Cc1ccc2ccccc2c1)NC(C)=O)C(=O)N[C@@H](CC(C)C)C(=O)N[C@@H](CCCCN/C(=N/CC)NCC)C(=O)N1CCC[C@H]1C(=O)N[C@H](C)C(N)=O [listing 2 of 2 here]	0.285	
CC(=O)N[C@H](Cc1ccc2ccccc2c1)C(=O)N[C@H](Cc1ccc(Cl)cc1)C(=O)N[C@H](Cc1cccnc1)C(=O)N[C@@H](CO)C(=O)N[C@@H](CCCN=C(N)N)C(=O)N[C@H](Cc1cccnc1)C(=O)N[C@@H](CC(C)C)C(=O)N[C@@H](CCCCN=C(NCC(F)(F)F)NCC(F)(F)F)C(=O)N1CCC[C@H]1C(=O)N[C@H](C)C(N)=O	0.595	0.95 (≈ 0.596 µM)
CC(=O)N[C@H](Cc1ccc2ccccc2c1)C(=O)N[C@H](Cc1ccc(Cl)cc1)C(=O)N[C@H](Cc1cccnc1)C(=O)N[C@@H](CO)C(=O)N[C@@H](CCCCN=C(NCC(F)(F)F)NCC(F)(F)F)C(=O)N[C@H](Cc1ccc(O)cc1)C(=O)N[C@@H](CC(C)C)C(=O)N[C@@H](CCCCN=C(NCC(F)(F)F)NCC(F)(F)F)C(=O)N1CCC[C@H]1C(=O)N[C@H](C)C(N)=O	1.15	53 (≈ 29.7 µM)
CCCC/N=C(\N)NCCCC[C@H](NC(=O)[C@H](CC(C)C)NC(=O)[C@@H](Cc1cccnc1)NC(=O)[C@H](Cc1ccc(O)cc1)NC(=O)[C@H](CO)NC(=O)[C@@H](Cc1cccnc1)NC(=O)[C@@H](Cc1ccc(Cl)cc1)NC(=O)[C@@H](Cc1ccc2ccccc2c1)NC(C)=O)C(=O)N1CCC[C@H]1C(=O)N[C@H](C)C(N)=O	1.2	15.7 (≈ 10.5 µM)
